Measurements from ChEMBL document CHEMBL4004844, “Structure-based design, synthesis and antitumoral evaluation of enulosides” (Eur J Med Chem, 2017).

What was measured:
NCI-H292 [1] = assay: Growth inhibition of human NCI-H292 cells after 72 hrs by MTT assay; format: functional, cell-based; conditions: NCI-H292, 72 h
Summary of the method: (§1)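 Cells kept in RPMI 1640 or DMEM with 10% FBS, 2 mM glutamine, penicillin/streptomycin, at 37 °C and 5% CO2. Seeded at 10⁵ cells/mL (adherent NCI-H292, MCF-7, HEP-2) or 3 × 10⁵ cells/mL (HL-60). Compounds at 0.1–25 in 0.1% DMSO for 72 h, with DMSO controls. MTT read at 595 nm. IC50 with 95% CI from nonlinear regression, two experiments.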

MCF7 [2] = assay: Growth inhibition of human MCF7 cells after 72 hrs by MTT assay; format: functional, cell-based; conditions: MCF7, 72 h; summary of the method: as §1
HL-60 [3] = assay: Growth inhibition of human HL60 cells after 72 hrs by MTT assay; format: functional, cell-based; conditions: HL-60, 72 h
HEp-2 [4] = assay: Growth inhibition of human Hep2 cells after 72 hrs by MTT assay; format: functional, cell-based; conditions: HEp-2, 72 h; summary of the method: as §1
[5] = Solubility in water; format: physicochemical; conditions: buffer
NCI-H292 [6] = assay: Growth inhibition of human NCI-H292 cells at 25 ug/ml after 72 hrs by MTT assay relative to control; format: functional; conditions: NCI-H292, 72 h, read-out: GI
Summary of the method: (§2)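 Preliminary single-concentration screen at 25 by MTT reduction. Cells seeded at 10⁵ cells/mL (adherent) or 3 × 10⁵ cells/mL (HL-60), exposed for 72 h in 0.1% DMSO. Percent growth inhibition relative to DMSO-treated controls, from absorbance at 595 nm.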

MCF7 [7] = assay: Growth inhibition of human MCF7 cells at 25 ug/ml after 72 hrs by MTT assay relative to control; format: functional; conditions: MCF7, 72 h, read-out: GI; summary of the method: as §2
HL-60 [8] = assay: Growth inhibition of human HL60 cells at 25 ug/ml after 72 hrs by MTT assay relative to control; format: functional; conditions: HL-60, 72 h, read-out: GI; summary of the method: as §2
HEp-2 [9] = assay: Growth inhibition of human Hep2 cells at 25 ug/ml after 72 hrs by MTT assay relative to control; format: functional; conditions: HEp-2, 72 h, read-out: GI; summary of the method: as §2

## CC(C)O[C@@H]1C=CC(=O)[C@@H](CO)O1
NCI-H292 [1]
  IC50: 24.2 µM
MCF7 [2]
  IC50: 36 µM
HL-60 [3]
  IC50: 9.7 µM
HEp-2 [4]
  IC50: 34.9 µM

## CCCO[C@@H]1C=CC(=O)[C@@H](CO)O1
NCI-H292 [1]
  IC50: 15.6 µM
MCF7 [2]
  IC50: 18.3 µM
HL-60 [3]
  IC50: 10.7 µM
HEp-2 [4]
  IC50: 13.4 µM

## C=CCO[C@@H]1C=CC(=O)[C@@H](CO)O1
NCI-H292 [1]
  IC50: 10.3 µM
MCF7 [2]
  IC50: 16.3 µM
HL-60 [3]
  IC50: 4.9 µM
HEp-2 [4]
  IC50: 26.1 µM

## C#CCCO[C@@H]1C=CC(=O)[C@@H](CO)O1
NCI-H292 [1]
  IC50: 12.7 µM
HL-60 [3]
  IC50: 2.5 µM
HEp-2 [4]
  IC50: 7.1 µM

## O=C1C=C[C@@H](OC2CCCCC2)O[C@@H]1CO
NCI-H292 [1]
  IC50: 2.6 µM
MCF7 [2]
  IC50: 11 µM
HL-60 [3]
  IC50: 13.3 µM
HEp-2 [4]
  IC50: 7.5 µM

## COCCOCCOCCO[C@@H]1C=CC(=O)[C@@H](CO)O1
NCI-H292 [1]
  IC50: 35.5 µM
HL-60 [3]
  IC50: 7.9 µM
HEp-2 [4]
  IC50: 32.1 µM
[5]
  solubility: Soluble

## C#CCO[C@@H]1C=CC(=O)[C@@H](CO)O1
NCI-H292 [1]
  IC50: 6.6 µM
MCF7 [2]
  IC50: 10.4 µM
HL-60 [3]
  IC50: 9.3 µM
HEp-2 [4]
  IC50: 15.4 µM

## CCO[C@@H]1C=CC(=O)[C@@H](CO)O1
NCI-H292 [6]
  inhibition of growth at 25 µg/mL: 100%
MCF7 [7]
  inhibition of growth at 25 µg/mL: 97.2%
HL-60 [8]
  inhibition of growth at 25 µg/mL: 100%
HEp-2 [9]
  inhibition of growth at 25 µg/mL: 100%
NCI-H292 [1]
  IC50: 18 µM
HL-60 [3]
  IC50: 3.5 µM
HEp-2 [4]
  IC50: 5.8 µM

## O=C1C=C[C@@H](OCc2ccccc2)O[C@@H]1CO
NCI-H292 [1]
  IC50: 3.8 µM
MCF7 [2]
  IC50: 11.1 µM
HL-60 [3]
  IC50: 27.3 µM
HEp-2 [4]
  IC50: 8.5 µM

## CCO[C@@H]1C=C[C@H](OC(C)=O)[C@@H](COC(C)=O)O1
NCI-H292 [6]
  inhibition of growth at 25 µg/mL: 2.1%
MCF7 [7]
  inhibition of growth at 25 µg/mL: 5.1%
HL-60 [8]
  inhibition of growth at 25 µg/mL: 12.3%
HEp-2 [9]
  inhibition of growth at 25 µg/mL: 9.3%

## O=C1C=C[C@@H](OC2CCCC2)O[C@@H]1CO
NCI-H292 [1]
  IC50: 19.8 µM
MCF7 [2]
  IC50: 20.7 µM
HL-60 [3]
  IC50: 4.2 µM
HEp-2 [4]
  IC50: 8 µM

## CCO[C@@H]1C=C[C@H](O)[C@@H](CO)O1
NCI-H292 [6]
  inhibition of growth at 25 µg/mL: 17.4%
MCF7 [7]
  inhibition of growth at 25 µg/mL: 20.4%
HL-60 [8]
  inhibition of growth at 25 µg/mL: 31.4%
HEp-2 [9]
  inhibition of growth at 25 µg/mL: 12.5%

## COc1cccc2c1C(=O)c1c(O)c3c(c(O)c1C2=O)C[C@@](O)(C(=O)CO)C[C@@H]3O[C@H]1C[C@H](N)[C@H](O)[C@H](C)O1 [DOXORUBICIN]
NCI-H292 [1]
  IC50: 0.6 µM
MCF7 [2]
  IC50: 0.6 µM
HEp-2 [4]
  IC50: 1.3 µM
